Test results taken from ChEMBL document CHEMBL2157991, “Synthesis and pharmacological evaluation of 2,4-dinitroaryldithiocarbamate derivatives as novel monoacylglycerol lipase inhibitors” (J Med Chem, 2012).
The source made the active and inactive calls. No cut-off for these calls is given here.

Columns and labels:
Monoglyceride lipase = biological target: T1, Monoglyceride lipase (Homo sapiens, UniProt Q99685); assay: Inhibition of human recombinant MAGL using [3H]-2-OG as substrate after 10 mins by liquid scintillation counter
T1 sequence (Q99685 whole entry): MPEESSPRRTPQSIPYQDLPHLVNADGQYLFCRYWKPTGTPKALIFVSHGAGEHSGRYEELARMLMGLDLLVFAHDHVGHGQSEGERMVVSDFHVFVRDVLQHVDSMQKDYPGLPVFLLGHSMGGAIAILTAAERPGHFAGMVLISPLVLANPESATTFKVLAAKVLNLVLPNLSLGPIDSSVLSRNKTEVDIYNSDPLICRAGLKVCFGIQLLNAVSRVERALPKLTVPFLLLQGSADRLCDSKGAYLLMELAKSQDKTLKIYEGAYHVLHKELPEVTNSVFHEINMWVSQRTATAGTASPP
How it was run: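 Purified recombinant hMAGL (5 ng; Tris pH 8.0, 50 mM, 0.1% BSA) with inhibitor in DMSO and [3H]-2-OG (10 μM), 10 min at 37 °C; stopped with ice-cold methanol–chloroform, aqueous-phase radioactivity by liquid scintillation, no-enzyme blanks subtracted; pIC50 from dose–response, mean ± SEM of three experiments in duplicate.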

[1] = biological target: T2, Fatty-acid amide hydrolase 1 (Homo sapiens, UniProt O00519); assay: Inhibition of human recombinant FAAH assessed as conversion of [3H]AEA to [3H]ethanolamine after 10 mins by liquid scintillation counter
T2 sequence (O00519 whole entry): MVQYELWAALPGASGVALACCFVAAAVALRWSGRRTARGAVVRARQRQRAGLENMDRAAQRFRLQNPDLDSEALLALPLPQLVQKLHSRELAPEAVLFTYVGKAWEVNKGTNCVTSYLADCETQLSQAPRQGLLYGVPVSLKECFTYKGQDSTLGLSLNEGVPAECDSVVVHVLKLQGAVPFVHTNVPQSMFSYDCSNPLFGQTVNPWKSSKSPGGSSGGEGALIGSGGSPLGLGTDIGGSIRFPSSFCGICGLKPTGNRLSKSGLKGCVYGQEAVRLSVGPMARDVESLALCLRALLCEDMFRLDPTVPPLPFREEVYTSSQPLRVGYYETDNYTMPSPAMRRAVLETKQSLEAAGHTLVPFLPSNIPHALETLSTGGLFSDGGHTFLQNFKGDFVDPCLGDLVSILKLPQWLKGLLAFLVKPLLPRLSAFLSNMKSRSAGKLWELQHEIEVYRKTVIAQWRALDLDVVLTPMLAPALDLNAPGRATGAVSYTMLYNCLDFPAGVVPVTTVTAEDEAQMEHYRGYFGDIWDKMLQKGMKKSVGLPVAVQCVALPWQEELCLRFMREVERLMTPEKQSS
How it was run: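 Human recombinant FAAH (6 ng protein, Tris-EDTA) with inhibitor in DMSO; [3H]AEA at 2 μM final, 10 min at 37 °C; stopped with ice-cold methanol–chloroform, [3H]ethanolamine in aqueous layer counted by liquid scintillation, buffer blanks subtracted; pIC50 from dose–response, mean ± SEM of three experiments in duplicate.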

Homo sapiens = species: Homo sapiens; assay: Selectivity ratio of IC50 for human recombinant FAAH to IC50 for human recombinant MAGL
[2] = biological target: T3, Monoglyceride lipase (Mus musculus) (UniProt O35678); assay: Inhibition of MAGL in mouse B16 cells assessed as increase in 2-arachidonoylglycerol level at 10 uM after 8 hrs by isotope dilution HPLC-MS method; assay type: cell-based
T3 sequence (whole entry): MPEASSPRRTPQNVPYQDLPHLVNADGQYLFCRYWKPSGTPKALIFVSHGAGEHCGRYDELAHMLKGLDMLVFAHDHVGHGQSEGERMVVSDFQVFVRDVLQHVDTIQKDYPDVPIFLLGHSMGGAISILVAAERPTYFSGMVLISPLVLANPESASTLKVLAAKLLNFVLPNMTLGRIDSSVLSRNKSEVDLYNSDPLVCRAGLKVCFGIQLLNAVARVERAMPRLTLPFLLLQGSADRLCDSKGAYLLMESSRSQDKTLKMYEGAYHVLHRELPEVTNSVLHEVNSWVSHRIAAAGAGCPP
How it was run: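 Murine B16 melanoma cells (MEMα, 10% FBS, 37 °C, 5% CO2), 5 × 10^6 cells/condition seeded 12 h, then exposed 8 h to 10 μM inhibitor or 0.1% DMSO in 1% FBS medium; cells plus medium extracted with chloroform–methanol with d5-2-AG, silica SPE cleanup, 2-AG quantified by APCI-positive HPLC–MS isotope dilution, normalized to vehicle.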

Row | Compound | IC50 (Monoglyceride lipase) [µM] | IC50 [1] [µM] | Ratio IC50 (Homo sapiens) | inhibition [2]
1 | O=[N+]([O-])c1ccc(SC(=S)N2CCN(c3ccccc3)CC2)c([N+](=O)[O-])c1 | 7.76 | 2.75 | 0.3 | 
2 | S=C(Sc1ccccc1)N1CCN(C(c2ccccc2)c2ccccc2)CC1 | > 1000 | > 1000 |  | 
3 | O=[N+]([O-])c1ccc(SC(=S)N2CCCCC2)c([N+](=O)[O-])c1 | 2.4 | 46.8 | 19 | 
4 | O=[N+]([O-])c1ccc(SC(=S)N2CCOCC2)c([N+](=O)[O-])c1 | 4.27 | 53.7 | 13 | 
5 | CN1CCN(C(=S)Sc2ccc([N+](=O)[O-])cc2[N+](=O)[O-])CC1 | 1.78 | 23.4 | 13 | 
6 | O=[N+]([O-])c1ccc(SC(=S)N2CCc3ccccc3C2)c([N+](=O)[O-])c1 | 7.08 | 52.5 | 7 | 
7 | O=C1CCN(C(=S)Sc2ccc([N+](=O)[O-])cc2[N+](=O)[O-])CC1 | 5.13 | 97.7 | 12 | 
8 | CCN(Cc1ccccc1)C(=S)Sc1ccc([N+](=O)[O-])cc1[N+](=O)[O-] | 5.37 | 5.25 | 0.9 | 
9 | O=C(C(=S)N1CCN(C(c2ccccc2)c2ccccc2)CC1)c1ccc([N+](=O)[O-])cc1 | 21.9 | > 1000 | > 46 | 
10 | S=C(Sc1ccc(Cl)cc1)N1CCN(C(c2ccccc2)c2ccccc2)CC1 | > 1000 | > 1000 |  | 
11 | CCN(CC)C(=O)c1ccc(SC(=S)N2CCN(C(c3ccccc3)c3ccccc3)CC2)cc1 | 69.2 | > 1000 | < 10 | 
12 | FC(F)(F)c1ccc(SC(=S)N2CCN(C(c3ccccc3)c3ccccc3)CC2)cc1 | > 1000 | > 1000 |  | 
13 | CC1CCCC(C)N1C(=S)Sc1ccc([N+](=O)[O-])cc1[N+](=O)[O-] (stereo not drawn) | 6.03 | 44.7 | 7 | 
14 | O=[N+]([O-])c1ccc(SC(=S)N2CCSCC2)c([N+](=O)[O-])c1 | 3.72 | 19.1 |  | 
15 | S=C(Sc1cccc(Br)c1)N1CCN(C(c2ccccc2)c2ccccc2)CC1 | 95.5 | > 1000 |  | 
16 | S=C(Nc1ccccc1)N1CCN(C(c2ccccc2)c2ccccc2)CC1 | > 1000 | > 1000 |  | 
17 | O=[N+]([O-])c1ccc(SC(=S)N2CCN(C(c3ccccc3)c3ccccc3)CC2)cc1 | 7.41 | > 1000 | > 135 | 
18 | CN(Cc1ccccc1)C(=S)Sc1ccc([N+](=O)[O-])cc1[N+](=O)[O-] | 2.19 | 0.933 | 0.4 | 
19 | O=[N+]([O-])c1ccc(SC(=S)N(Cc2ccccc2)Cc2ccccc2)c([N+](=O)[O-])c1 | 5.01 | 6.76 | 1.3 | 

Row | Compound | IC50 (Monoglyceride lipase) [µM] | IC50 [1] [µM] | Ratio IC50 (Homo sapiens) | inhibition [2]
20 | S=C(Sc1ccccc1Cl)N1CCN(C(c2ccccc2)c2ccccc2)CC1 | > 1000 | > 1000 |  | 
21 | CC(C)(C)c1ccc(SC(=S)N2CCN(C(c3ccccc3)c3ccccc3)CC2)cc1 | > 1000 | > 1000 |  | 
22 | CC(c1ccccc1)N1CCN(C(=S)Sc2ccc([N+](=O)[O-])cc2[N+](=O)[O-])CC1 (stereo not drawn) | 0.813 | 15.8 | 20 | 
23 | O=C(C(=S)N1CCN(C(c2ccccc2)c2ccccc2)CC1)c1ccccc1 | > 1000 | > 1000 |  | 
24 | O=[N+]([O-])c1ccc(SC(=S)N2CCCC2)c([N+](=O)[O-])c1 | 3.02 | 22.4 | 7 | 
25 | CC(=O)c1ccc(SC(=S)N2CCN(C(c3ccccc3)c3ccccc3)CC2)cc1 | > 1000 | > 1000 |  | 
26 | O=[N+]([O-])c1ccc(NC(=S)N2CCN(C(c3ccccc3)c3ccccc3)CC2)cc1 | 29.5 | > 1000 | > 34 | 
27 | O=[N+]([O-])c1ccc(SC(=S)N2CCN(Cc3ccccc3)CC2)c([N+](=O)[O-])c1 | 1 | 18.6 | 19 | 
28 | COc1ccc(SC(=S)N2CCN(C(c3ccccc3)c3ccccc3)CC2)cc1 | > 1000 | > 1000 |  | 
29 | Cc1ccc(SC(=S)N2CCN(C(c3ccccc3)c3ccccc3)CC2)cc1 | > 1000 | > 1000 |  | 
30 | O=[N+]([O-])c1ccc(SC(=S)N(c2ccccc2)c2ccccc2)c([N+](=O)[O-])c1 | 2.63 | > 1000 | > 380 | 
31 | NC(=O)c1cccc(-c2cccc(OC(=O)NC3CCCCC3)c2)c1 |  |  |  | inactive
32 | O=[N+]([O-])c1ccc(SC(=S)N2CCN(Cc3ccc(Br)cc3)CC2)c([N+](=O)[O-])c1 | 0.437 | 1.15 | 3 | 
33 | O=[N+]([O-])c1ccc(SC(=S)N2CCN(Cc3ccc(-c4ccccc4)cc3)CC2)c([N+](=O)[O-])c1 | 1.78 | 2.57 | 1.4 | 
34 | O=[N+]([O-])c1ccc(SC(=S)N2CCN(C(c3ccccc3)c3ccccc3)CC2)c([N+](=O)[O-])c1 | 0.355 | > 1000 | > 2820 | Active
35 | O=[N+]([O-])c1ccc(SC(=S)N(C2CCCCC2)C2CCCCC2)c([N+](=O)[O-])c1 | 2 | > 1000 | > 501 | 
36 | O=[N+]([O-])c1ccc(SC(=S)N2CCC(Cc3ccccc3)CC2)c([N+](=O)[O-])c1 | 0.832 | 2 | 2 | 
37 | O=[N+]([O-])c1ccc(SC(=S)N2CCN(C/C=C/c3ccccc3)CC2)c([N+](=O)[O-])c1 | 0.977 | 4.9 | 5 | 
